Test results taken from ChEMBL document CHEMBL1781999, “Lead optimization of aryl and aralkyl amine-based triazolopyrimidine inhibitors of Plasmodium falciparum dihydroorotate dehydrogenase with antimalarial activity in mice” (J Med Chem, 2011).
The source made the active and inactive calls. The calls are words filed in the database; no cut-off is given here.

What was measured:
[1] = test system: Rattus norvegicus; test: Terminal elimination half life in Sprague-Dawley rat at 20.1 mg/kg, po by LC-MS analysis; assay type: ADME, organism-based; design: dose 20.1 mg/kg, route oral; settings: in vivo
Summary of the method: (§1)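 Overnight-fasted male Sprague Dawley rats (n=2 per dose). IV dosing was a 10 min jugular infusion in a solution vehicle of DMSO and acid with Captisol or Tween/glucose, depending on compound; oral dosing was by gavage as a suspension.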

[2] = Antimalarial activity against Plasmodium berghei ANKA NK65 infected in po dosed Swiss Webster mouse assessed as reduction of parasitemia level administered qd for 4 days measured 24 hrs after last dose by light microscopic analysis; assay type: functional
[3] = test system: Rattus norvegicus; test: Volume of distribution at steady state in Sprague-Dawley rat at 1 mg/kg, iv by LC-MS analysis; assay type: ADME, organism-based; design: dose 1 mg/kg, route intravenous; settings: in vivo; summary of the method: as §1
[4] = test system: Rattus norvegicus; test: Terminal elimination half life in Sprague-Dawley rat at 1 mg/kg, iv by LC-MS analysis; assay type: ADME, organism-based; design: dose 1 mg/kg, route intravenous; settings: in vivo; summary of the method: as §1
[5] = test system: Rattus norvegicus; test: AUC (0 to infinity) in Sprague-Dawley rat at 20.1 mg/kg, po by LC-MS analysis; assay type: ADME, organism-based, Plasma; design: time infinity, dose 20.1 mg/kg, route oral; settings: in vivo
Summary of the method: (§2)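 Overnight-fasted male Sprague Dawley rats (n=2 per compound) gavaged with an aqueous suspension (DMSO, cellulose, benzyl alcohol, Tween 80 in water); food returned 4 h post-dose. Arterial blood via carotid cannula up to 24 h into heparinized tubes with stabilization cocktail. Plasma acetonitrile-precipitated, LC-MS against blank-plasma standards. AUC by non-compartmental analysis; Cmax read from profiles.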

[6] = test system: Rattus norvegicus; test: Volume of distribution at steady state in Sprague-Dawley rat at 5.1 mg/kg, iv by LC-MS analysis; assay type: ADME, organism-based; design: dose 5.1 mg/kg, route intravenous; settings: in vivo; summary of the method: as §1
[7] = test system: Plasmodium berghei ANKA; test: Antimalarial activity against Plasmodium berghei ANKA NK65 infected in Swiss Webster mouse assessed as complete reduction of parasitemia level at 50 mg/kg, po bid administered for 4 days measured 24 hrs after last dose by light microscopic analysis; assay type: functional, organism-based; design: dose 50 mg/kg
[8] = test system: Rattus norvegicus; test: Terminal elimination half life in Sprague-Dawley rat at 5.1 mg/kg, iv by LC-MS analysis; assay type: ADME, organism-based; design: dose 5.1 mg/kg, route intravenous; settings: in vivo; summary of the method: as §1
[9] = test system: Plasmodium berghei ANKA; test: Antimalarial activity against Plasmodium berghei ANKA NK65 infected in Swiss Webster mouse assessed as complete reduction of parasitemia level at 100 mg/kg, po qd administered for 4 days measured 24 hrs after last dose by light microscopic analysis; assay type: functional, organism-based; design: dose 100 mg/kg
Summary of the method: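 Female Swiss Webster mice, 8-10 weeks old (20-22 g), infected intraperitoneally with 2 × 10^7 P. berghei NK65 ANKA-infected erythrocytes. Oral doses in CMC vehicle (200 μL), first given 3 h post-infection, then at 24, 48 and 72 h. Parasitemia followed daily from 24 h by light microscopy at 1000× oil immersion, counting ≥10 fields of >100 erythrocytes. Mice losing ≥20% body weight were euthanized.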

[10] = test system: Rattus norvegicus; test: Cmax in Sprague-Dawley rat at 20.1 mg/kg, po by LC-MS analysis; assay type: ADME, organism-based; design: dose 20.1 mg/kg, route oral; settings: in vivo; summary of the method: as §2
[11] = test system: Rattus norvegicus; test: Oral bioavailability in Sprague-Dawley rat at 20.1 mg/kg by LC-MS analysis; assay type: ADME, organism-based; settings: in vivo
Summary of the method: (§3)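 Overnight-fasted male Sprague Dawley rats, dosed orally by gavage as an aqueous suspension, n=2. Arterial blood taken via carotid cannula up to 24 h; plasma measured by LC-MS. %F = mean dose-normalized oral AUC0-24h versus IV AUC0-24h at the higher IV dose (5 mg/kg or 3 mg/kg, depending on compound); treated as an estimate.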

[12] = test system: Rattus norvegicus; test: Volume of distribution at steady state in Sprague-Dawley rat at 2.9 mg/kg, iv by LC-MS analysis; assay type: ADME, organism-based; design: dose 2.9 mg/kg, route intravenous; settings: in vivo; summary of the method: as §1
[13] = test system: Plasmodium berghei ANKA; test: Antimalarial activity against Plasmodium berghei ANKA NK65 infected in Swiss Webster mouse assessed as complete cure of animal at 100 mg/kg, po bid measured on day 9 by light microscopic analysis; assay type: functional, organism-based; design: dose 100 mg/kg
[14] = Terminal elimination half life in Sprague-Dawley rat at 18.6 mg/kg, po by LC-MS analysis; assay type: ADME, organism-based; design: dose 18.6 mg/kg, route oral; settings: in vivo, read-out: beta t1/2 (converted); summary of the method: as §1
[15] = Oral bioavailability in Sprague-Dawley rat at 18.6 mg/kg by LC-MS analysis; assay type: ADME, organism-based; settings: in vivo; summary of the method: as §3
[16] = Cmax in Sprague-Dawley rat at 18.6 mg/kg, po by LC-MS analysis; assay type: ADME, organism-based; design: dose 18.6 mg/kg, route oral; settings: in vivo; summary of the method: as §2
[17] = test system: Rattus norvegicus; test: Terminal elimination half life in Sprague-Dawley rat at 0.9 mg/kg, iv by LC-MS analysis; assay type: ADME, organism-based; design: dose 0.9 mg/kg, route intravenous; settings: in vivo; summary of the method: as §1
[18] = test system: Rattus norvegicus; test: Terminal elimination half life in Sprague-Dawley rat at 2.9 mg/kg, iv by LC-MS analysis; assay type: ADME, organism-based; design: dose 2.9 mg/kg, route intravenous; settings: in vivo; summary of the method: as §1
[19] = test system: Rattus norvegicus; test: Volume of distribution at steady state in Sprague-Dawley rat at 0.9 mg/kg, iv by LC-MS analysis; assay type: ADME, organism-based; design: dose 0.9 mg/kg, route intravenous; settings: in vivo; summary of the method: as §1
[20] = AUC (0 to infinity) in Sprague-Dawley rat at 18.6 mg/kg, po by LC-MS analysis; assay type: ADME, organism-based; design: time infinity, dose 18.6 mg/kg, route oral; settings: plasma; summary of the method: as §2

| Structure (SMILES) | beta t1/2 [1] | ED50 [2] | Vdss [3] | beta t1/2 [4] | AUC [5] | Vdss [6] | Activity [7] | beta t1/2 [8] | Activity [9] | Cmax [10] | F [11] | Vdss [12] | Activity [13] | half-life [14] | bioavailability [15] | Cmax [16] | beta t1/2 [17] | beta t1/2 [18] | Vdss [19] | AUC(0-inf) [20] |
| --- | --- | --- | --- | --- | --- | --- | --- | --- | --- | --- | --- | --- | --- | --- | --- | --- | --- | --- | --- | --- |
| Cc1cc(Nc2ccc(S(F)(F)(F)(F)F)cc2)n2ncnc2n1 | 33 h | 17 mg/kg | 1.4 L/kg | 11.4 h | 101693 µM·min | 1.5 L/kg | inactive | 14.5 h | inactive | 31 µM | > 100% | – | – | – | – | – | – | – | – | – |
| Cc1cc(Nc2cc(F)c(C(F)(F)F)c(F)c2)n2ncnc2n1 | – | – | – | – | – | – | – | – | – | – | – | 0.5 L/kg | inactive | 17.6 h | > 100% | 34.3 µM | 1.6 h | 4.5 h | 0.4 L/kg | 1250 µM·h |
